Results gathered from unrelated publications.
Target: Serine/threonine-protein kinase D2 (PRKD2, Homo sapiens, UniProt Q9BZL6)
Residues used in one study (Q9BZL6 1-878): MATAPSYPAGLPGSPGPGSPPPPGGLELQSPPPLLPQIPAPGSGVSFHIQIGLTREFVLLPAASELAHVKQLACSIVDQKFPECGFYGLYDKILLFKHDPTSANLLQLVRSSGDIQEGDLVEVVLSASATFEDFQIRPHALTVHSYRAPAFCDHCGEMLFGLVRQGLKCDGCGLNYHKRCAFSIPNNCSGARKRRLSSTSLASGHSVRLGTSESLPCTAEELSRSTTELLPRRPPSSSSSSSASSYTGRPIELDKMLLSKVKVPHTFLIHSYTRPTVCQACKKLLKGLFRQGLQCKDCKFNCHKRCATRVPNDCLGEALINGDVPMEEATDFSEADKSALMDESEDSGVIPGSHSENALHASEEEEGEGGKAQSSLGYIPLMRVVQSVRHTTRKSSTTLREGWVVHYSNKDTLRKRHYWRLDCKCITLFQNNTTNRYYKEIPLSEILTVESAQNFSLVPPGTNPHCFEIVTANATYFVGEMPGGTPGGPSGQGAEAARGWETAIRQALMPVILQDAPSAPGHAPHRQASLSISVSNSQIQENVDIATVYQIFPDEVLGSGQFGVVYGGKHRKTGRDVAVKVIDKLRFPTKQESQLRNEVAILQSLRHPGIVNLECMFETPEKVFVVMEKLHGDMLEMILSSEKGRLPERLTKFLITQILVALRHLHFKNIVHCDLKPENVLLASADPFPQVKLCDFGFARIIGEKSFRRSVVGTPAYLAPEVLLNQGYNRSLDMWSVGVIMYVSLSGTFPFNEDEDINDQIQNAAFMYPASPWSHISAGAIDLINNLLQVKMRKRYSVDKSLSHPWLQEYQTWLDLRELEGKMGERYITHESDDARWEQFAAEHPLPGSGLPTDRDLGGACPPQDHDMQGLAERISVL

SMILES	assay	setting	measurement	result
O=C(Nc1cnn(-c2csc(C(=O)NC3COC3)c2)c1)Nc1ccccc1Cl	enzyme activity, inhibitor	5 µM	remaining activity	92.8%
Cn1c2c(c3ccc(Cl)c(Cl)c31)C(C#N)C1(CCNCC1)NC2=O (racemic)	thermal stability, DSF	10 µM	ΔTm	0.9 °C
CNc1cccc2cc(C(=O)Nc3ccc(C(=O)O)cc3)c(=O)[nH]c12	enzyme activity, inhibitor	10 µM	inhibition	2.5%
CCN(CC)CCNC(=O)c1c(C)[nH]c(/C=C2\C(=O)Nc3ccc(F)cc32)c1C	enzyme activity, inhibitor	10 µM	inhibition	88%
CC(C)(C)c1nc(-c2cccc(NS(=O)(=O)c3c(F)cccc3F)c2F)c(-c2ccnc(N)n2)s1	enzyme activity, inhibitor, radiometric	1 µM	remaining activity	30%
CC(=O)Nc1c(C(C)=O)c(=O)n(C)c2nc(-c3ccc(Cl)cc3Cl)c(-c3ccc(Cl)cc3)cc12	cell-free assay, competition with immobilised ligand	1 µM	remaining binding	100%
Nc1ncnc2occ(-c3ccc(NC(=O)Nc4cc(C(F)(F)F)ccc4F)cc3)c12	cell-free assay, inhibitor	20 µM	remaining signal	43%
Cc1cc(C)c(-n2ccn3nc(-c4cccnc4)cc23)cc1NC(=O)c1cc(C#N)cc(S(F)(F)(F)(F)F)c1	cell-free assay, competition with immobilised ligand	0.1 µM	remaining binding	100%
O=S1(=O)N=C(NCc2ccc(OC(F)(F)F)cc2)Nc2cc(Cl)ccc21	binding, competition with immobilised ligand	10 µM	inhibition	> 90%
c1ccc(CNc2nc(N3CCOc4ccccc43)nc3c2CCCC3)cc1	target engagement in cells, inhibitor, chemoproteomics	20 mM	inhibition	-7.2%
CN([C@@H]1CCc2c(CC(=O)O)c3ccccc3n2C1)S(=O)(=O)c1ccc(F)cc1	cell-free assay, competition with immobilised ligand	1 µM	remaining binding	100%
Cn1c2c(c3ccc(Cl)c(Cl)c31)C(C#N)C1(CCCCC1)NC2=O (racemic)	thermal stability, DSF	10 µM	ΔTm	0.1 °C
CCCOc1ccc(OC)c(F)c1C(=O)c1ccc(C(=O)N[C@@H]2CNC[C@H]2NC(=O)c2ccc3[nH]ncc3c2)cc1	enzyme activity, inhibitor	10 µM	remaining activity	48%
Cc1cnc(NC2CCOCC2)nc1-n1cnc(C(=O)NC(CN)c2cc(F)cc(Cl)c2)c1 (stereo not shown)	enzyme activity, inhibitor, radiometric	1 µM	remaining activity	5%
CCN(CC)c1ccc(C2=NNC(=O)CC2C)cc1[N+](=O)[O-] (stereo not shown)	enzyme activity, inhibitor	10 µM	remaining activity	106%
Cn1c2c(c3ccc(Cl)c(Cl)c31)C(C#N)C1(CCN(C(=O)OC(C)(C)C)CC1)NC2=O (racemic)	thermal stability, DSF	10 µM	ΔTm	0 °C
Cc1cc(NC(=O)c2cccc3cc(-c4cccc5[nH]nc(N)c45)ccc23)ccc1F	enzyme activity, inhibitor	0.1 µM	activity vs control	91%

SMILES	assay	setting	measurement	result
CO[C@H]1CC[C@H](CNc2ccc(S(=O)(=O)NC(=O)c3ccc(N4CCN(CC5=C(c6ccc(Cl)cc6)CC(C)(C)CC5)CC4)cc3Oc3cnc4[nH]ccc4c3)cc2[N+](=O)[O-])CC1	cell-free assay, competition with immobilised ligand	1 µM	remaining binding	100%
COc1cc2c(N3CCN(C(=O)Nc4ccc(OC(C)C)cc4)CC3)ncnc2cc1OCCCN1CCCCC1	cell-free assay	0.5 µM	remaining signal	96.4%
Cn1c2c(c3ccc(Cl)c(Cl)c31)C(C#N)C1(CCCC1)NC2=O (stereo not shown)	thermal stability, DSF	10 µM	ΔTm	-0.1 °C
Cc1ccc(Nc2nccc(N(C)c3ccc4c(C)n(C)nc4c3)n2)cc1S(N)(=O)=O	enzyme activity, inhibitor	10 µM	inhibition	15%
Cc1ccc(C(=O)NCc2ccsc2)cc1C#Cc1cn(C(C)C)c2ncnc(N)c12	enzyme activity, inhibitor	1 µM	activity vs control	71%
CCCCN(CCCC)C(=O)CN1C[C@H](c2cc(OC)c3c(c2)OCO3)[C@@H](C(=O)O)[C@@H]1CC(C)(C)CCC	cell-free assay, competition with immobilised ligand	1 µM	remaining binding	100%
N#CCCc1ccc2c(c1)-c1[nH]c3ccc([N+](=O)[O-])cc3c1CC(=O)N2	cell-free assay	0.5 µM	remaining signal	94.2%
Cn1nc(C(=O)NCc2ccc(C(=O)O)cc2)cc1-c1ccc2[nH]ccc2c1	cell-free assay, competition with immobilised ligand	0.1 µM	remaining binding	100%
CNC(=O)c1cc(Oc2ccc(NC(=O)Nc3ccc(Cl)c(C(F)(F)F)c3)cc2)ccn1	enzyme activity, inhibitor	10 µM	inhibition	15%
Cn1cnc(Br)c1C1=CN(c2ncnc3[nH]cnc23)CCS1	enzyme activity, inhibitor, radiometric	2 µM	inhibition	95.6%
Cn1c2c(c3ccc(Cl)c(Cl)c31)C(C#N)C1(CCOCC1)NC2=O (stereo not shown)	thermal stability, DSF	10 µM	ΔTm	-0.1 °C
CC/C(=N\NC(=O)NCc1cccc(O)c1)c1ccc(O)c(C)c1O	enzyme activity, inhibitor	0.1 µM	inhibition	-11.5%
COc1cc2ncnc(Nc3ccc(Oc4ccccc4)cc3C)c2cc1OC	enzyme activity, inhibitor	1 µM	inhibition	9%
CCS(=O)(=O)c1cc2cc(C[C@@](O)(CC(C)(C)c3ccc(F)cc3C(N)=O)C(F)(F)F)[nH]c2cn1	cell-free assay, competition with immobilised ligand	1 µM	remaining binding	89%
CCN1CCC2(CC1)NC(=O)c1c(c3ccc(Cl)c(Cl)c3n1C)C2C#N (racemic)	thermal stability, DSF	10 µM	ΔTm	0.6 °C
Cc1c(NC(=O)c2cc(C(N)=O)nc3cc(F)ccc23)c(C(F)(F)F)nn1Cc1ccc(C(C)(C)C)cc1	cell-free assay, competition with immobilised ligand	1 µM	remaining binding	100%
Cn1cncc1C1=CN(c2ncnc3[nH]cnc23)CCS1	enzyme activity, inhibitor, radiometric	50 nM	inhibition	38.2%
